Results reported in PMC3835729 (Biochemistry, 2013).

Tests used:
[1] = biological target: T1, human histidine triad nucleotide binding protein 1 (hHint1) (Homo sapiens, UniProt P49773); assay: stopped-flow fluorescence, burst; format: biochemical; conditions: 20 mM HEPES, 1 mM MgCl2, pH 7.2, 25 °C; pre-steady state
In short: (§1)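 Recombinant WT human Hint1 (E. coli BB2, AMP-agarose, desalted) was loaded at 5 μM in one syringe, with substrate in 20 mM HEPES, 1 mM MgCl2, pH 7.2 in the other. Substrate was phosphoramidate (5-60 μM) or acyl adenylate (5-40 μM). Equal volumes were mixed at 25°C. Fluorescence used excitation at 280 nm and a 320 nm cutoff. The burst rate came from a single exponential plus linear term, and Kadenylyl from a nonlinear fit versus [S]. Six experiments were averaged.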

[2] = biological target: T1, human histidine triad nucleotide binding protein 1 (hHint1); assay: tryptophan fluorescence titration
[3] = biological target: T1, human histidine triad nucleotide binding protein 1 (hHint1); assay: stopped-flow catalytic trapping with TpAd; format: biochemical
In short: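 Wild-type human Hint1, expressed in E. coli hinT-disrupted strain BB2 and purified on AMP-agarose, at 5 μM in one stopped-flow syringe. It was pre-incubated 10 min with the test compound (0-5000 μM) and then mixed with the tryptamine-releasing phosphoramidate substrate (40 μM). Indole fluorescence was read with excitation at 280 nm through a 320 nm cutoff filter. Test-compound absorbance was kept within 5%.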

[4] = biological target: T1, human histidine triad nucleotide binding protein 1 (hHint1); assay: stopped-flow fluorescence, burst; format: biochemical; conditions: 20 mM HEPES, 1 mM MgCl2, pH 7.2, 25 °C; pre-steady state; remark: listed apart in the source
In short: as §1

T1 sequence (P49773 2-126): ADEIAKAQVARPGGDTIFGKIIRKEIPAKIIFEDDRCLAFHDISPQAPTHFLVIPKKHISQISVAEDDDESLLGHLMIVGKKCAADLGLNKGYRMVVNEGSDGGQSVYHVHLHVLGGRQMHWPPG

In the case of `Nc1ncnc2c1ncn2[C@@H]1O[C@H](COP(=O)(O)OC(=O)CCc2c[nH]c3ccccc23)[C@@H](O)[C@H]1O` [AIPA], the “K^adenylyl” value [1] is reported as 5 ± 1 µM.

For `Nc1ncnc2c1ncn2[C@@H]1O[C@H](COP(=O)(O)O)[C@@H](O)[C@H]1O` [AMP], the Kd [2] was 200 µM and the Ki [3] was about 200 µM.

With `Nc1ncnc2c1ncn2[C@@H]1O[C@H](COP(=O)(O)NCCc2c[nH]c3ccccc23)[C@@H](O)[C@H]1O` [TpAd] the “K^adenylyl” value [4] was 13 ± 2 µM.
